Data taken from ChEMBL document CHEMBL1121813, “Dihydrochalcone sweeteners. A study of the atypical temporal phenomena” (1981).

Experiments:
Format in all cases: functional
Homo sapiens [1] = organism: Homo sapiens; test: Sour character at a concentration of 251 ppm (mean value)
How it was run: (§1)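 Trained human sensory panel (Swartz method) tasted dilute aqueous solutions of the compounds, which had to be ≥95 weight percent pure and free of mutagenicity and toxicity. Taste character is reported as the mean value with 2S_m limits. Data deviating excessively at the 95% confidence level were rejected by the t-value method.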

Homo sapiens [2] = organism: Homo sapiens; test: Other taste character at a concentration of 251 ppm (mean value); how it was run: as §1
Homo sapiens [3] = organism: Homo sapiens; test: Intensity calculated on a molar basis relative to a 0.25 M sucrose solution at a concentration of 251 ppm (mean value)
How it was run: (§2)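 Trained human judges tasted aqueous solutions of the test compound; compounds were first required to be ≥95 weight percent pure and free of mutagenicity (five Salmonella typhimurium strains, ± microsomal activation) and of single oral dose mouse toxicity. Molar intensity I_m = perceived intensity × (0.25 M sucrose / compound molar concentration). The mean is reported with 2S_m limits; outliers were rejected at 95% confidence by t-value.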

Homo sapiens [4] = organism: Homo sapiens; test: Salty character at a concentration of 251 ppm (mean value); how it was run: as §1
Homo sapiens [5] = organism: Homo sapiens; test: Intensity calculated on a weight basis relative to an 85500 ppm sucrose solution at a concentration of 251 ppm (mean value)
How it was run: (§3)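 Trained human panel tasted aqueous solutions of purity-checked (≥95 weight percent) compounds cleared for mutagenicity and mouse oral toxicity. Weight-basis intensity I_w = perceived intensity × (85500 ppm sucrose / compound concentration in ppm). The mean is reported with 2S_m limits; data deviating excessively at 95% confidence were rejected by the t-value method.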

Homo sapiens [6] = organism: Homo sapiens; test: Number of taste judgments per compound
Homo sapiens [7] = organism: Homo sapiens; test: Sweet character at a concentration of 251 ppm (mean value); how it was run: as §1
Homo sapiens [8] = organism: Homo sapiens; test: Bitter character at a concentration of 251 ppm (mean value)
How it was run: (§4)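 Trained human panel tasted aqueous solutions. Each judge reported whether there was an aftertaste and its character (sweet, bitter or bitter-sweet). The value is the percentage of judgments reporting a bitter aftertaste.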

Homo sapiens [9] = organism: Homo sapiens; test: Percentage of judgments reporting an aftertaste at a concentration of 251 ppm and character thereof
How it was run: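 Trained human sensory panel; compounds tasted in aqueous solution. Before panel work, compounds had to be ≥95 weight percent pure (HPLC, proton titration, Karl Fischer) and free of mutagenicity (five Salmonella typhimurium strains, ± microsomal activation) and single oral dose mouse toxicity. Value is the percentage of judgments reporting an aftertaste, with its character recorded as sweet, bitter or bitter-sweet.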

Homo sapiens [10] = organism: Homo sapiens; test: Sweet / Bitter character at a concentration of 251 ppm (mean value); […]
Homo sapiens [11] = organism: Homo sapiens; test: Experimentally determined perceived intensity of compound at a concentration of 251 ppm (mean value)
How it was run: (§5)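 Trained human sensory panel of judges tasted aqueous solutions of the compound. Samples had to be ≥95 weight % pure (HPLC, proton titration, Karl Fischer), non-mutagenic in five Salmonella typhimurium strains with and without microsomal activation, and non-toxic in a single-oral-dose mouse test. Perceived intensity (Ip) was read from time–intensity curves at 4- or 6-s intervals and averaged. Outliers at the 95% level were rejected by t-value. Values reported as mean (2Sm).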

Homo sapiens [12] = organism: Homo sapiens; test: Other taste character at a concentration of 250 ppm (mean value); how it was run: as §1
Homo sapiens [13] = organism: Homo sapiens; test: Bitter character at a concentration of 250 ppm (mean value); how it was run: as §4
Homo sapiens [14] = organism: Homo sapiens; test: Experimentally determined perceived intensity of compound at a concentration of 250 ppm (mean value); how it was run: as §5
Homo sapiens [15] = organism: Homo sapiens; test: Intensity calculated on a weight basis relative to an 85500 ppm sucrose solution at a concentration of 250 ppm (mean value); how it was run: as §3
Homo sapiens [16] = organism: Homo sapiens; test: Intensity calculated on a molar basis relative to a 0.25 M sucrose solution at a concentration of 250 ppm (mean value); how it was run: as §2
Homo sapiens [17] = organism: Homo sapiens; test: Percentage of judgments reporting an aftertaste at a concentration of 250 ppm and character thereof
How it was run: (§6)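 Trained judges tasted aqueous solutions of the compounds, which had to be ≥95 weight percent pure and to have passed mutagenicity and single oral dose toxicity screening. The value is the percentage of panel judgments reporting an aftertaste. Where given, its character is recorded as sweet, bitter or bitter-sweet.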

Homo sapiens [18] = organism: Homo sapiens; test: Sweet character at a concentration of 250 ppm (mean value); how it was run: as §1
Homo sapiens [19] = organism: Homo sapiens; test: Sour character at a concentration of 250 ppm (mean value); how it was run: as §1
Homo sapiens [20] = organism: Homo sapiens; test: Sweet / Bitter character at a concentration of 250 ppm (mean value); 92/8
Homo sapiens [21] = organism: Homo sapiens; test: Salty character at a concentration of 250 ppm (mean value); how it was run: as §1
Homo sapiens [22] = organism: Homo sapiens; test: Percentage of judgments reporting an aftertaste at a concentration of 2400 ppm and character thereof; how it was run: as §6
Homo sapiens [23] = organism: Homo sapiens; test: Experimentally determined perceived intensity of compound at a concentration of 2400 ppm (mean value); how it was run: as §5
Homo sapiens [24] = organism: Homo sapiens; test: Sour character at a concentration of 1000 ppm (mean value)
Homo sapiens [25] = organism: Homo sapiens; test: Bitter character at a concentration of 1000 ppm (mean value); how it was run: as §4
Homo sapiens [26] = organism: Homo sapiens; test: Salty character at a concentration of 1000 ppm (mean value)
Homo sapiens [27] = organism: Homo sapiens; test: Intensity calculated on a weight basis relative to an 85500 ppm sucrose solution at a concentration of 1000 ppm (mean value); how it was run: as §3
Homo sapiens [28] = organism: Homo sapiens; test: Experimentally determined perceived intensity of compound at a concentration of 1000 ppm (mean value); how it was run: as §5
Homo sapiens [29] = organism: Homo sapiens; test: Intensity calculated on a molar basis relative to a 0.25 M sucrose solution at a concentration of 1000 ppm (mean value)
How it was run: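 Panel-derived mean perceived intensity (Ip) converted to a molar basis by Im = Ip × (0.25 M / Y), where Y is the compound's molar concentration. Reference is a 0.25 M sucrose solution. Reported with limits of 2Sm.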

Homo sapiens [30] = organism: Homo sapiens; test: Sweet / Bitter character at a concentration of 1000 ppm (mean value); 75/25
Homo sapiens [31] = organism: Homo sapiens; test: Other taste character at a concentration of 1000 ppm (mean value)
How it was run: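 Trained human panel tasted aqueous solutions of each compound. Aftertaste is scored as the percentage of judgments reporting one, with its character coded sweet (s), bitter (b) or bitter-sweet (bs).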

Homo sapiens [32] = organism: Homo sapiens; test: Sweet character at a concentration of 1000 ppm (mean value)
Homo sapiens [33] = organism: Homo sapiens; test: Percentage of judgments reporting an aftertaste at a concentration of 1000 ppm and character thereof; how it was run: as §6
Homo sapiens [34] = organism: Homo sapiens; test: Bitter character at a concentration of 497 ppm (mean value); how it was run: as §4
Homo sapiens [35] = organism: Homo sapiens; test: Sweet character at a concentration of 497 ppm (mean value)
Homo sapiens [36] = organism: Homo sapiens; test: Sweet / Bitter character at a concentration of 497 ppm (mean value); 0/100
Homo sapiens [37] = organism: Homo sapiens; test: Salty character at a concentration of 497 ppm (mean value)
Homo sapiens [38] = organism: Homo sapiens; test: Intensity calculated on a weight basis relative to an 85500 ppm sucrose solution at a concentration of 497 ppm (mean value); how it was run: as §3
Homo sapiens [39] = organism: Homo sapiens; test: Intensity calculated on a molar basis relative to a 0.25 M sucrose solution at a concentration of 497 ppm (mean value); how it was run: as §2
Homo sapiens [40] = organism: Homo sapiens; test: Experimentally determined perceived intensity of compound at a concentration of 497 ppm (mean value); how it was run: as §5
Homo sapiens [41] = organism: Homo sapiens; test: Other taste character at a concentration of 497 ppm (mean value); how it was run: as §1
Homo sapiens [42] = organism: Homo sapiens; test: Percentage of judgments reporting an aftertaste at a concentration of 497 ppm and character thereof
Homo sapiens [43] = organism: Homo sapiens; test: Sour character at a concentration of 497 ppm (mean value)

Compound: COc1ccc(CCC(=O)c2c(O)cc(OCCCP(=O)([O-])O)cc2O)cc1O.[K+]
- Taste character (Homo sapiens [1]): 0
- Taste character (Homo sapiens [2]): 13
- IM (Homo sapiens [3]): 380
- Taste character (Homo sapiens [4]): 0
- IW (Homo sapiens [5]): 280
- Judgments (Homo sapiens [6]): 12
- Taste character (Homo sapiens [7]): 80
- Taste character (Homo sapiens [8]): 7
- Judgments (Homo sapiens [9]): 100
- Taste character (Homo sapiens [10]): 92
- IP (Homo sapiens [11]): 0.83

Compound: COc1ccc(CCC(=O)c2c(O)cc(OCCC(O)C(=O)[O-])cc2O)cc1O.[Na+] (configuration not stated)
- Taste character (Homo sapiens [12]): 0
- Taste character (Homo sapiens [13]): 8
- IP (Homo sapiens [14]): 1.28
- IW (Homo sapiens [15]): 440
- IM (Homo sapiens [16]): 550
- Judgments (Homo sapiens [6]): 4
- Judgments (Homo sapiens [17]): 100
- Taste character (Homo sapiens [18]): 92
- Taste character (Homo sapiens [19]): 0
- Taste character (Homo sapiens [20]): 92
- Taste character (Homo sapiens [21]): 0

Compound: COc1ccc(CCC(=O)c2c(O)cc(OC(CCC(=O)[O-])C(=O)[O-])cc2O)cc1O.[Na+].[Na+] (configuration not stated)
- Judgments (Homo sapiens [22]): 0
- Judgments (Homo sapiens [6]): 1
- IP (Homo sapiens [23]): 0

Compound: COc1ccc(CCC(=O)c2c(O)cc(OCCN)cc2O)cc1O
- Taste character (Homo sapiens [24]): 0
- Taste character (Homo sapiens [25]): 25
- Taste character (Homo sapiens [26]): 0
- IW (Homo sapiens [27]): 86
- IP (Homo sapiens [28]): 1
- IM (Homo sapiens [29]): 87
- Taste character (Homo sapiens [30]): 75
- Judgments (Homo sapiens [6]): 1
- Taste character (Homo sapiens [31]): 0
- Taste character (Homo sapiens [32]): 75
- Judgments (Homo sapiens [33]): 100

Compound: O=C([O-])COc1cc(O)c(C(=O)CCc2ccc3c(c2)OCO3)c(O)c1.[Na+]
- Taste character (Homo sapiens [34]): 79
- Taste character (Homo sapiens [35]): 0
- Judgments (Homo sapiens [6]): 12
- Taste character (Homo sapiens [36]): 0
- Taste character (Homo sapiens [37]): 0
- IW (Homo sapiens [38]): 140
- IM (Homo sapiens [39]): 160
- IP (Homo sapiens [40]): 0.83
- Taste character (Homo sapiens [41]): 21
- Judgments (Homo sapiens [42]): 100
- Taste character (Homo sapiens [43]): 0
